Among the data in ChEMBL document CHEMBL4513216, “Probing the Open Global Health Chemical Diversity Library for Multistage-Active Starting Points for Next-Generation Antimalarials” (ACS Infect Dis, 2020) are cytotoxicity values, retold here.

Structures are written as SMILES.

The nature of the series: Toxicity liver stage against HepG2, at 10uM. It is filed as cell-based. The arrangement: test concentration 10 uM, cell line HepG2-A16-CD81EGFP. Conditions: human, HepG2-A16-CD81EGFP cells; read-out: INHIBITION
The procedure, abridged:
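Uninfected HepG2-A16-CD81EGFP cells, 3 × 10^3 per well, 1536-well, plated on prespotted compound at 10 μM final, parasite-free screening media added to match infected plates; puromycin 10 μM positive, DMSO 0.5% negative; run in parallel with 48 h PbLuc assay at 37 °C, 5% CO2; viability by CellTiter-Glo luminescence, normalized to controls.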
As to `CCOC(=O)[C@@H]1[C@@H](c2ccccc2)CN2CCN(C(=O)N(C)C)C[C@H]12`, the cytotoxicity at 10 µM was 14.8%. For `CC(O)CN1CC(C)(C)CN(C(=O)CCc2ccccc2)CC1=O` (stereo not drawn), the cytotoxicity at 10 µM was -0.321%. On to `CC(C)COC(=O)N1CC(=O)N(Cc2ccc(Cl)cc2)CC(O)C1` (stereo not drawn), for which the cytotoxicity at 10 µM was -0.947%. Regarding `O=S(=O)(NCC1(O)CCCC1)c1ccccc1Br`, the cytotoxicity at 10 µM is -3.87%. Next, `CC(=O)N1CCC2(CC1)CN(C(=O)c1ccc3c(c1)OCO3)C2`: 6.71%.

Turning to `CN(C)C(=O)CN1CCC2(CCN(S(=O)(=O)C3CC3)CC2)C1=O`, the cytotoxicity at 10 µM stood at 6.32%.

With `COCCOc1ccc(S(=O)(=O)Nc2cccnc2O)cc1C`, the cytotoxicity at 10 µM was found to be 4.68%.

Regarding `Cc1cnn(C2CCCN(C(=O)c3cc(-c4ccccc4C)n[nH]3)C2)c1` (stereo not drawn), the cytotoxicity at 10 µM was -9.66%. For `O=C(NCc1ccc(N2CCSCC2)cc1)NCc1cc[nH]n1`, the cytotoxicity at 10 µM was -0.645%. Next, `CCSc1cc(C(=O)N(Cc2cnn(C)c2)C(C)C)ccn1`: 4.64%; `O=C(NC1CCCN(Cc2c(F)cccc2F)C1)c1cc[nH]n1` (stereo not drawn): 5.72%; `CN(CC(=O)NS(=O)(=O)c1cccs1)Cc1ccccc1`: -9.71%.

For the molecule `CC(C)Cc1noc(CN(C)C2CCS(=O)(=O)C2)n1` (stereo not drawn), the cytotoxicity at 10 µM was found to be 5.7%. `CN(C)c1cc2c(nn1)CCN(C(=O)c1cc3c(s1)CCOC3)C2`: the cytotoxicity at 10 µM was determined as 2.35%. With `O=C(c1cnc(NCC2CCCO2)c(Cl)c1)N1CCCCC1` (stereo not drawn), the cytotoxicity at 10 µM is 0.139%.

As to `CCNc1c(C#N)c(=O)n(C)c(=O)n1C`, the cytotoxicity at 10 µM is 0.504%. `CC1CN(c2ncnc3ccccc23)CCO1` (stereo not drawn): the cytotoxicity at 10 µM was 23.6%. For the molecule `CC(C)(C)OC(=O)Cn1nc(C2CC2)cc(C(F)(F)F)c1=O`, the cytotoxicity at 10 µM was -8.96%. The value for `COCCCN(CCOC)C(=O)Nc1ccccc1-n1cccn1` was 1.51%. Next, `Cc1ccc(S(=O)(=O)N2CCN(Cc3ccncc3)CC2)c(Cl)c1`: -0.147%.

With `COc1cccc(C(=O)N2CCN(CC(O)c3ccccc3)CC2)c1` (stereo not drawn), the cytotoxicity at 10 µM is -46.7%. For `CCN1C[C@@H]2CN(C(=O)c3cccn3C)C[C@@H]2C1=O`, the cytotoxicity at 10 µM was -96.1%. Next, `Cn1cc(C[C@H]2[C@H](N3CCOCC3)CCN2C(=O)c2ccoc2)cn1`: -81.5%; `COCC(=O)N1CCCN(Cc2cc(O)c3ccccc3n2)CC1`: 4.02%; `CCC(=O)N1CCN(S(=O)(=O)c2cccc(F)c2)[C@H]2CS(=O)(=O)C[C@H]21`: -52%.

As for `COCCN(C)C[C@@H]1CN(c2nc(C)cc(C)n2)C[C@@H]1CO`, the cytotoxicity at 10 µM was -10.3%. With `Cc1cc(NC(C)c2nncn2C2CCCC2)n2nc(C)c(C)c2n1` (stereo not drawn), the cytotoxicity at 10 µM was determined as 13.7%. On to `Cc1nc(C(=O)N2CCCCC2c2ccc(CN(C)C)cc2)c(C)o1` (stereo not drawn), for which the cytotoxicity at 10 µM was -2.32%.

On to `CC(C)(C)CCN1CCC(c2nnc(Cn3cccn3)n2C2CC2)CC1`, for which the cytotoxicity at 10 µM is 8.19%.

With `CN(Cc1noc2c1CCCC2)C(=O)C1Cc2ccccc2CN1C` (stereo not drawn), the cytotoxicity at 10 µM is 4.74%. Consider `CC(C)Nc1ncnc2c1CCN(C(=O)c1ccccc1F)CC2`, for which the cytotoxicity at 10 µM was -86.7%.

For the molecule `CN(C)Cc1cc(=O)n2c(n1)CN(C(=O)c1ccc[nH]1)CCC2`, the cytotoxicity at 10 µM is -123%. As to `CO[C@@H]1CCN(Cc2nccn2C)[C@H]1Cc1cccnc1`, the cytotoxicity at 10 µM is -71.5%. For `Cn1cc(CN2CCCC3(COCCN(c4cccnc4)C3)C2)cn1` (stereo not drawn), the cytotoxicity at 10 µM was -75.6%. For the molecule `CCN1C[C@H]2[C@@H](C1)N(S(=O)(=O)c1ccccc1F)CC[C@H]2OC`, the cytotoxicity at 10 µM is -74.1%. Consider `Cn1ccc(C(=O)N2C[C@@H]3CCN(c4cccnc4)C[C@@H]3C2)n1`, for which the cytotoxicity at 10 µM was -106%. Take `Cc1ccc(N2CCN(C(=O)CN3C[C@H]4CC[C@@H]3C4)CC2=O)cc1`: the cytotoxicity at 10 µM was -1.41%. For `Cc1ccc(OCc2occc2C(=O)N2C[C@@H]3C(CN(C)C)[C@@H]3C2)cc1` (stereo partly drawn), the cytotoxicity at 10 µM was -1%.
